Results as given in ChEMBL document CHEMBL1275329, “Fruitful adrenergic α(2C)-agonism/α(2A)-antagonism combination to prevent and contrast morphine tolerance and dependence” (J Med Chem, 2010).
Active and inactive are the calls of the source. The rule behind the calls is not given here.

Assays:
Mus musculus [1] = assay: Reduction in morphine dependence expression in CD1 mouse assessed as decrease in expression of naloxone-precipitated withdrawal syndrome at 0.05 mg/kg, ip bid administered 15 mins before last morphine dosing […]; assay type: functional, organism-based; parameters: dose 0.05 mg/kg
Summary of the method: (§1)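 In male CD-1 mice, morphine 10 mg/kg sc was given twice daily at 12 h intervals for 6 days, with test agent 0.05 mg/kg ip 15 min before each morphine dose. Jumping was counted, and somatic signs were scored as the sum of rearing, forepaw tremor and teeth chatter. Blind observers; mean ± SEM.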

[2] = molecular target: T1, Alpha-2A adrenergic receptor (Homo sapiens) (UniProt P08913); assay: Antagonist activity at human alpha2A adrenoceptor expressed in CHO cells assessed as effect on agonist-induced extracellular acidification by microphysiometry; assay type: functional, cell-based
T1 sequence (whole entry): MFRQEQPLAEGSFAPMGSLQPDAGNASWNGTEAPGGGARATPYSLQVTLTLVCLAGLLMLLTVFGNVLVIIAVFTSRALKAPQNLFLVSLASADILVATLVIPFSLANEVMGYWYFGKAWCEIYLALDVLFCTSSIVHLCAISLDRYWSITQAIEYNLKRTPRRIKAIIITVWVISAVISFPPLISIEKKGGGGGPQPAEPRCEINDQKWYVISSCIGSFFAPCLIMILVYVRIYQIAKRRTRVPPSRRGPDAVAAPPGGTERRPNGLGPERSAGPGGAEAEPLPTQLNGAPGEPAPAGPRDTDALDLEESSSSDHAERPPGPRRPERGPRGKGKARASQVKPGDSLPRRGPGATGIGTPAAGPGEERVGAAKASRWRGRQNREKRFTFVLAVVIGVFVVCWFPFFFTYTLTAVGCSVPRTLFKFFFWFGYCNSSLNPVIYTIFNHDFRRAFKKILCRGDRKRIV
Summary of the method: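 CHO cells stably expressing one human α2-AR subtype were run on the Cytosensor microphysiometer with bicarbonate-free DMEM perfusion. […] Kb = M/(concentration ratio − 1), where the ratio is EC50 with antagonist over EC50 without. Reported as pKb, mean ± SEM of 3–6 experiments.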

Mus musculus [3] = assay: Reduction in morphine dependence expression in CD1 mouse assessed as decrease in frequency of jumping at 0.05 mg/kg, ip bid administered 15 mins before last morphine dosing […]; assay type: functional; parameters: scale not given: the % may be the effect or the level left; conditions: route intraperitoneal; summary of the method: as §1
[4] = molecular target: T2, Alpha-2B adrenergic receptor (Homo sapiens) (UniProt P18089); conditions: CHO
T2 sequence (whole entry): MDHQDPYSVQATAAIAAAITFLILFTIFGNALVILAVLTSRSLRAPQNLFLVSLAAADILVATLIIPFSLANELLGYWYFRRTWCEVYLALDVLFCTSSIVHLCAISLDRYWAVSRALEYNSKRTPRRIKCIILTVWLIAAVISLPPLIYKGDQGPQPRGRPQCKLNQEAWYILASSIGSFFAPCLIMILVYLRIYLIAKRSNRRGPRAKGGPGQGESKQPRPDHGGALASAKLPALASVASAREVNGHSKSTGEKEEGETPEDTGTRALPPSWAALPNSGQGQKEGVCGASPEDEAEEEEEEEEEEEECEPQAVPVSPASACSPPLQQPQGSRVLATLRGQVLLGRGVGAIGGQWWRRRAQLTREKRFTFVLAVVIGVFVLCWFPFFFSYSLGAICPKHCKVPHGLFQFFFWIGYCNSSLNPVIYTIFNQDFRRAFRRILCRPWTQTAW

[5] = molecular target: T3, Alpha-2C adrenergic receptor (Homo sapiens) (UniProt P18825); assay: Agonist activity at human Alpha-2C adrenoceptor expressed in CHO cells assessed as induction of extracellular acidification by microphysiometry relative to (-)noradrenaline; assay type: functional, cell-based
T3 sequence (whole entry): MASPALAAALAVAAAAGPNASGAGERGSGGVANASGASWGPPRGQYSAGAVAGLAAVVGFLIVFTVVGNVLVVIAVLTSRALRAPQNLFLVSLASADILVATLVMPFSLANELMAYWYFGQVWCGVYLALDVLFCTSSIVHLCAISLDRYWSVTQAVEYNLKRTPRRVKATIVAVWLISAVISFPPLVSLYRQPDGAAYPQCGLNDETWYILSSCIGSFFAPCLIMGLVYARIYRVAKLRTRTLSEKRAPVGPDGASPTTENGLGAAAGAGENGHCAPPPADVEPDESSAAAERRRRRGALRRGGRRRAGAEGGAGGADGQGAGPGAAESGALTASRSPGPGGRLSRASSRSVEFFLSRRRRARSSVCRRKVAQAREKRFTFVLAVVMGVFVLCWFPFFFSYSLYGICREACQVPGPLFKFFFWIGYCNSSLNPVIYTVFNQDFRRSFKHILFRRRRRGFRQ
Summary of the method: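 Cytosensor microphysiometry on CHO cells stably expressing one human α2-AR subtype, seeded at 3 × 10⁵ cells/cup and grown 24 h at 37 °C. Cells were perfused with bicarbonate-free DMEM and exposed to agonist for 4 min, with 30 min washes between exposures. The read-out is the change in acidification rate: peak after agonist minus the mean of three prior readings. […] Mean ± SEM, 3–6 experiments.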

Mus musculus [6] = assay: Reduction in morphine dependence expression in CD1 mouse assessed as decrease in somatic signs at 0.05 mg/kg, ip bid administered 15 mins before last morphine dosing […]; assay type: functional; parameters: scale not given: the % may be the effect or the level left; conditions: route intraperitoneal; summary of the method: as §1
Mus musculus [7] = assay: Reduction in morphine tolerance acquisition in CD1 mouse assessed as morphine analgesic effect incidence at 0.05 mg/kg, ip administered as single dose 15 mins before last morphine dosing on test day post morphine challenge by radiant heat tail flick test; assay type: functional; parameters: scale not given: the % may be the effect or the level left; conditions: route intraperitoneal
Summary of the method: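 Tolerance was induced in male CD-1 mice with morphine 10 mg/kg sc twice daily at 12 h intervals for 5 days. On day 5, test agent 0.05 mg/kg ip was given once, 15 min before the last morphine injection. Tail-flick antinociception was read 30 min after that injection and expressed as %MPE, with day 1 vs day 5 compared.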

Mus musculus [8] = assay: Reduction in morphine tolerance acquisition in CD1 mouse assessed as morphine analgesic effect incidence at 0.05 mg/kg, ip bid administered 15 mins before last morphine dosing by radiant heat tail flick test; assay type: functional, organism-based; parameters: dose 0.05 mg/kg

C=CCc1ccccc1OC(C)C1=NCCN1 (racemic) [ALLYPHENYLINE]
Activity (Mus musculus [1]): Active | pKb [2]: 7.4 | Activity (Mus musculus [3]): 80% | pEC50 [4]: inactive | Intrinsic activity [5]: 0.9 | Activity (Mus musculus [6]): 40% | Activity (Mus musculus [7]): 22% | Activity (Mus musculus [8]): Active
